Assays:
Assay type in all cases: cell-based
[1] = MTT cytotoxic assay, HeLa; details: human, HeLa cells
Summary of the method: (§1)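 Cells grown in RPMI-1640 with 10% fetal bovine serum, 5% CO2, 37 °C. Seeded at 5 × 10^4 cells per mL, 24 h to form a monolayer, then medium replaced with fresh medium plus test compound at 50, 25, 12.5, 6.25, 3.125, 1.5625 μg mL−1. After 3 days, MTT 4 h, formazan in DMSO, OD 570 nm. Inhibition rate from OD versus control, IC50 calculated; three individual experiments, mean ± SD; adriamycin positive control.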

[2] = MTT cytotoxic assay, A549; details: human, A549 cells
Summary of the method: as §1

[3] = MTT cytotoxic assay, HepG2; details: human, HepG2 cells
Summary of the method: as §1

In the case of `COc1cccc2c1C(=O)c1c(O)c3c(c(O)c1C2=O)C[C@@](O)(C(=O)CO)C[C@@H]3O[C@H]1C[C@H](N)[C@H](O)[C@H](C)O1` [Adriamycin, adriamycin], the IC50 at 3 days [1] is reported as 0.48 ± 0.07 µM, the IC50 at 3 days [2] is reported as 0.68 ± 0.06 µM and the IC50 at 3 days [3] is reported as 1.25 ± 0.04 µM.
